Active and inactive are the calls of the source. The rule behind the calls is not given here.
Assays:
Mus musculus [1] = experiment: Antagonism of 1'-benzyl-6,7-didehydro-3,14-dihydroxy-4,5alpha-epoxy-17-methyl-4',5',6',7'-tetrahydroindolo[2',3':6,7]morphinan-induced antinociceptive activity in mouse at 30 mg/kg, sc; format: functional; set-up: scale not given: the % may be the effect or the level left; conditions: route subcutaneous
Mus musculus [2] = organism: Mus musculus; experiment: Reversal of 1'-benzyl-6,7-didehydro-3,14-dihydroxy-4,5alpha-epoxy-17-methyl-4',5',6',7'-tetrahydroindolo[2',3':6,7]morphinan-induced antinociceptive activity in mouse; format: functional
Mu-type opioid receptor [3] = target: T1, Mu-type opioid receptor (Homo sapiens, UniProt P35372); experiment: Displacement of [3H]DAMGO from human recombinant mu opioid receptor expressed in CHO cells; format: cell-based
Summary of the method: (§1)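 Radioligand displacement was run on human recombinant receptors expressed in CHO cells. The labels were [3H]DAMGO for MOR and [3H]U69593 for KOR. Values are the mean of two experiments, each in triplicate.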

Mu-type opioid receptor [4] = target: T1, Mu-type opioid receptor; experiment: Activity at human recombinant mu opioid receptor expressed in CHO cells by [35S]GTP-gamma-S binding assay; format: functional, cell-based
Summary of the method: (§2)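 Human recombinant opioid receptors expressed in CHO cells. Agonist-stimulated [35S]GTPγS binding was measured and efficacy was referenced to DAMGO (MOR) or U69593 (KOR). Values are means of five or six experiments.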

[5] = target: T2, Kappa-type opioid receptor (Homo sapiens, UniProt P41145); experiment: Activity at human recombinant kappa opioid receptor expressed in CHO cells by [35S]GTP-gamma-S binding assay relative to U69593; format: functional, cell-based; summary of the method: as §2
[6] = target: T2, Kappa-type opioid receptor; experiment: Activity at human recombinant kappa opioid receptor expressed in CHO cells by [35S]GTPgammaS binding assay; format: functional, cell-based; summary of the method: as §2
[7] = target: T2, Kappa-type opioid receptor; experiment: Displacement of [3H]U-69593 from human recombinant kappa opioid receptor expressed in CHO cells; format: cell-based; summary of the method: as §1
Mu-type opioid receptor [8] = target: T1, Mu-type opioid receptor; experiment: Activity at human recombinant mu opioid receptor expressed in CHO cells by [35S]GTPgammaS binding assay relative to DAMGO; format: functional, cell-based; summary of the method: as §2
Mus musculus [9] = experiment: Antagonism of SNC80-induced antinociceptive effect in mouse assessed by phenylquinone-induced abdominal stretch assay at 1 mg/kg, sc; format: functional, Abdomen; set-up: scale not given: the % may be the effect or the level left; conditions: route subcutaneous
Summary of the method: (§3)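 Mouse phenylquinone (PPQ) abdominal stretch assay. The test compound was given sc, and its antagonism of SNC80-induced antinociception was scored as percent antagonism of the agonist effect.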

[10] = target: T3, Delta-type opioid receptor (Homo sapiens, UniProt P41143); conditions: CHO
[11] = target: T3, Delta-type opioid receptor; experiment: Displacement of [3H]Cl-DPDPE from human recombinant delta opioid receptor expressed in CHO cells; format: cell-based
Rattus norvegicus = experiment: Prevention of SNC80-induced convulsions in Sprague-Dawley rat at 10 mg/kg, sc administered 20 mins before SNC80; format: functional, organism-based; set-up: dose 10 mg/kg
Summary of the method: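 The test compound was given at 10 mg/kg sc 20 min before SNC80 (32 mg/kg), and prevention of SNC80-mediated convulsions was scored.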

Mus musculus [12] = experiment: Antagonism of SNC80-induced antinociceptive effect in mouse assessed by phenylquinone-induced abdominal stretch assay at 3 mg/kg, sc; format: functional, Abdomen; set-up: scale not given: the % may be the effect or the level left; conditions: route subcutaneous; summary of the method: as §3
Mus musculus [13] = experiment: Antagonism of SNC80-induced antinociceptive effect in mouse assessed by phenylquinone-induced abdominal stretch assay at 10 mg/kg, sc; format: functional, Abdomen; set-up: scale not given: the % may be the effect or the level left; conditions: route subcutaneous; summary of the method: as §3
Mus musculus [14] = experiment: Antagonism of SNC80-induced antinociceptive effect in sc dosed mouse assessed by phenylquinone-induced abdominal stretch assay; format: functional, organism-based; conditions: Abdomen; summary of the method: as §3
Mus musculus [15] = experiment: Reversal of SNC80-induced antinociceptive effect in mouse assessed by phenylquinone-induced abdominal stretch assay at […], icv administered 24 hrs before SNC80; format: functional, Abdomen
Mus musculus [16] = experiment: Antinociceptive activity in sc dosed mouse; format: functional
Summary of the method: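 Antinociception was measured in the mouse PPQ-induced abdominal stretch assay after sc dosing.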

T2 sequence (P41145 whole entry): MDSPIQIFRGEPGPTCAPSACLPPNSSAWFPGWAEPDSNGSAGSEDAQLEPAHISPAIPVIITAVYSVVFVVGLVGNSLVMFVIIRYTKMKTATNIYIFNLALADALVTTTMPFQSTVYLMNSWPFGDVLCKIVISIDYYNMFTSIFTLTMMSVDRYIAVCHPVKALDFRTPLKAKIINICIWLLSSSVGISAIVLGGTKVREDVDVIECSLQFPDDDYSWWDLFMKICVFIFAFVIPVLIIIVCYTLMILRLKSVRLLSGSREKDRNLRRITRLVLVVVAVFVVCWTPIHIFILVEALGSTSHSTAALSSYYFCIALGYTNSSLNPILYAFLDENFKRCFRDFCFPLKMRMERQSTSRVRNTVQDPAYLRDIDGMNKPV
T1 sequence (P35372 whole entry): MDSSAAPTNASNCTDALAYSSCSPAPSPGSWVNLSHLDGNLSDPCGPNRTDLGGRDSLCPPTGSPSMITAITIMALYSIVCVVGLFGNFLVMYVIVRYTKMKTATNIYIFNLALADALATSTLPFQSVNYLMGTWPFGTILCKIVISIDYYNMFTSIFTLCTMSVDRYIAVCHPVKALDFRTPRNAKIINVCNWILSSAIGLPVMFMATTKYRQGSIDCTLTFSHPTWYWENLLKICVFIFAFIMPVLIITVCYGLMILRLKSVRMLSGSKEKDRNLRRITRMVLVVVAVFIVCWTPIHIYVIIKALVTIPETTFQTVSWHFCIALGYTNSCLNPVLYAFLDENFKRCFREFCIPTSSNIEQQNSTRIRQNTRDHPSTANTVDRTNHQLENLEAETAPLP
T3 sequence (P41143 whole entry): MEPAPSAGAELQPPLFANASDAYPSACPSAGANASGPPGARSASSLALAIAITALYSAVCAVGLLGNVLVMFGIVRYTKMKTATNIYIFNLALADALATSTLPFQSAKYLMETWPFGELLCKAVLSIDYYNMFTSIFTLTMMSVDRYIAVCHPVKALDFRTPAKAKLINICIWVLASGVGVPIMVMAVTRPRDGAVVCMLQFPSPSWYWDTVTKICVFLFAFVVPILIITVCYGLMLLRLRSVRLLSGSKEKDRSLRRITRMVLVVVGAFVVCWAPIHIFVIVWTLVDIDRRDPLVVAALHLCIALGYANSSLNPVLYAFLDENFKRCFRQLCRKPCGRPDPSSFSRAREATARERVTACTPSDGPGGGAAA

| SMILES | Ki (Mu-type opioid receptor [3]) [nM] | Ke (Mu-type opioid receptor [4]) [nM] | Activity [5] [%] | EC50 [6] [nM] | Ki [7] [nM] | EC50 (Mu-type opioid receptor [4]) [nM] | Activity (Mu-type opioid receptor [8]) [%] | Ke [6] [nM] | further results |
| --- | --- | --- | --- | --- | --- | --- | --- | --- | --- |
| Oc1ccc2c3c1O[C@H]1c4[nH]c5ccccc5c4C[C@@]4(O)[C@@H](C2)N(CC2CC2)CC[C@]314 [NALTRINDOLE] |  |  |  |  |  |  |  |  | Activity (Mus musculus [1]): 40% |
| O=C1CC[C@@]2(O)[C@H]3Cc4ccc(O)c5c4[C@@]2(CCN3CC2CC2)[C@H]1O5 [NALTREXONE] |  |  |  |  |  |  |  |  | AD50 (Mus musculus [2]): 0.02 mg/kg |
| Oc1ccc2c3c1O[C@H]1c4c(c5c(n4CC4CCCCC4)CCCC5)C[C@@]4(O)C(C2)N(CC2CC2)CC[C@]314 | 18.5 | 11.6 | 84 | 54.3 | 24.9 |  |  |  |  |
| CN1CC[C@]23c4c5ccc(O)c4O[C@H]2c2c(c4c(n2CC2CCCCC2)CCCC4)C[C@@]3(O)C1C5 | 17.9 |  | 85 | 153 | 262 | 130 | 57 |  |  |
| Cn1c2c(c3c1[C@@H]1Oc4c(O)ccc5c4[C@@]14CCN(CC1CC1)[C@H](C5)[C@]4(O)C3)CCCC2 | 5.76 | 4.3 |  |  | 4.11 |  |  | 12.2 |  |
| CCn1c2c(c3c1[C@@H]1Oc4c(O)ccc5c4[C@@]14CCN(C)C(C5)[C@]4(O)C3)CCCC2 | 25.8 |  | 66 | 98.2 | 168 | 175 | 41 |  |  |
| Oc1ccc2c3c1O[C@H]1c4c(c5ccccc5n4Cc4ccccc4)C[C@@]4(O)C(C2)N(CC2CC2)CC[C@]314 |  |  |  |  |  |  |  |  | Activity (Mus musculus [9]): 57% |
| CN1CC[C@]23c4c5ccc(O)c4O[C@H]2c2c(c4c(n2CCc2ccccc2)CCCC4)C[C@@]3(O)C1C5 | 15.4 |  | 76 | 131 | 163 | 175 | 71 |  |  |
| Cn1cc(-c2ccccc2)c2c1[C@@H]1Oc3c(O)ccc4c3[C@@]13CCN(CC1CC1)C(C4)[C@]3(O)C2 | 7.6 | 4.04 |  |  | 18.5 |  |  | 34.1 | Ke [10]: 0.62 nM; Ki [11]: 3.35 nM |
| Oc1ccc2c3c1O[C@H]1c4c(c5c(n4CCc4ccccc4)CCCC5)C[C@@]4(O)C(C2)N(CC2CC2)CC[C@]314 | 7.46 | 5.66 | 76 | 13.8 |  |  |  |  |  |
| CCn1cc(-c2ccccc2)c2c1[C@@H]1Oc3c(O)ccc4c3[C@@]13CCN(CC1CC1)C(C4)[C@]3(O)C2 | 8.75 | 10.7 |  |  | 24.3 |  |  | 44 | Ke [10]: 0.72 nM; Ki [11]: 2.95 nM |
| CN1CC[C@]23c4c5ccc(O)c4O[C@H]2c2c(c4c(n2C)CCCC4)C[C@@]3(O)C1C5 |  |  | 69 | 97.2 | 89.1 | 222 | 39 |  |  |
| Oc1ccc2c3c1O[C@H]1c4c(c5c(n4Cc4ccccc4)CCCC5)C[C@@]4(O)C(C2)N(CC2CC2)CC[C@]314 | 5.39 | 8.13 |  |  | 6.29 |  |  | 49.8 | Ke [10]: 2.23 nM; Activity (Rattus norvegicus): Active; Activity (Mus musculus [12]): 54%; Activity (Mus musculus [13]): 54%; Ki [11]: 2.94 nM |
| CCn1c2c(c3c1[C@@H]1Oc4c(O)ccc5c4[C@@]14CCN(CC1CC1)C(C5)[C@]4(O)C3)CCCC2 | 5.06 | 5.32 | 63 | 14.3 | 7.38 |  |  |  |  |
| CN1CC[C@]23c4c5ccc(O)c4O[C@H]2c2c(c4c(n2Cc2ccccc2)CCCC4)C[C@@]3(O)C1C5 | 88.9 |  | 43 | 1750 | 289 | 732 | 44 |  | Activity (Mus musculus [14]): inactive; Activity (Mus musculus [15]): >50%; ED50 (Mus musculus [16]): 5.1 mg/kg |
| Oc1ccc2c3c1O[C@H]1c4c(c5c(n4CC4CC4)CCCC5)C[C@@]4(O)C(C2)N(CC2CC2)CC[C@]314 | 2.52 |  |  |  | 2.51 |  |  | 11.8 |  |
